Holding throughout (experiment): Two-electrode voltage-clamp recordings, Xenopus oocytes
Common to all, as to type: cell-based

For assay [1], the target named is GluK2 kainate receptors (Rattus norvegicus, UniProt P42260). As to conditions: 10 μM TCN-201. The method in brief: (§1)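 Xenopus laevis oocytes (female) were injected with in vitro transcribed cRNA and recorded by two-electrode voltage clamp 3–4 d after injection at 23°C, holding at −40 mV. Voltage and current electrodes held 0.3 and 3.0 M KCl.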
Assay [2] addresses GluN1/2D-(2A S1) (Rattus norvegicus, UniProt P35439+Q62645, A432V/A445I/A493S/A563S/D455N/D515N/D531V/DELINS461-477KFVKINNSTNEGMNV/F526V/G450E/G497K/G516N/H494R/I448L/I453V/I496V/I514V/I534V/I546V/P444D/R437A/R479K/R491K/S449T/S456T/S499T/T430S/V431I). As to conditions: 100 μM glutamate + 3 μM glycine; N.E. = no effect at 10 μM TCN-201. The method in brief:
(§2)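 cRNA from linearized constructs injected into female Xenopus laevis oocytes. Two-electrode voltage clamp done 3–4 d later at 23°C, holding at −40 mV, in 90 NaCl, 1 KCl, 10 HEPES, 0.5 BaCl₂, 0.01 EDTA (mM), pH 7.4. […] Max inhibition is (control − residual at saturating compound)/control.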

The target of assay [3] is GluN1/2A-(2D ATD) (Rattus norvegicus, UniProt P35439+Q00959+Q62645, A388P/C399P/D398Q/D403T/E353D/E371T/E400V/G345N/H358N/H387Y/K346R/K368R/K374V/K377S/K394G/L348Y/N367T/N380Q/N404Q/P391S/P401D/Q356L/R360S/R386K/S384R/S395R/S397L/T351N/V365S/V389L/Y355F). As to conditions: 100 μM glutamate plus 30 μM glycine; vs GluN1/GluN2A.
The target of assay [4] is GluN1/GluN2A E790M (Rattus norvegicus, UniProt P35439+Q00959, E790M). The note with it: 100 μM glutamate + 3 μM glycine.
In assay [5] the target is GluN1/GluN2A L777A (Rattus norvegicus, UniProt P35439+Q00959, L777A). The note with it: 100 μM glutamate + 3 μM glycine.
Assay [6] concerns the target GluA1 AMPA receptors (Rattus norvegicus, UniProt P19490). The note with it: 10 μM TCN-201. The method in brief: as §1
Assay [7] addresses GluN1/GluN2A V783T (Rattus norvegicus, UniProt P35439+Q00959, V783T). The note with it: 100 μM glutamate + 3 μM glycine.
The target in assay [8] is GluN1/GluN2A Q781A (Rattus norvegicus, UniProt P35439+Q00959, Q781A). As to conditions: 100 μM glutamate + 3 μM glycine.
Assay [9] addresses GluN1/2A-(2D S2) (Rattus norvegicus, UniProt P35439+Q00959, D675E/D715E/E790M/F680L/F708Y/G712R/G740R/G786D/H674Q/I755V/K668R/K738M/M788I/N696S/P770R/Q661T/Q703S/Q766H/Q774P/R681K/R692K/R711P/R741K/S677Y/S719Q/S758T/T663S/T706V/T722A/T793R/T797S/V718T/V783L/Y676Q/Y700D/Y754K). The note with it: 100 μM glutamate + 3 μM glycine; N.E. = no effect at 10 μM TCN-201. In outline:
as §2

Chain of GluA1 AMPA receptors (P19490 19-907): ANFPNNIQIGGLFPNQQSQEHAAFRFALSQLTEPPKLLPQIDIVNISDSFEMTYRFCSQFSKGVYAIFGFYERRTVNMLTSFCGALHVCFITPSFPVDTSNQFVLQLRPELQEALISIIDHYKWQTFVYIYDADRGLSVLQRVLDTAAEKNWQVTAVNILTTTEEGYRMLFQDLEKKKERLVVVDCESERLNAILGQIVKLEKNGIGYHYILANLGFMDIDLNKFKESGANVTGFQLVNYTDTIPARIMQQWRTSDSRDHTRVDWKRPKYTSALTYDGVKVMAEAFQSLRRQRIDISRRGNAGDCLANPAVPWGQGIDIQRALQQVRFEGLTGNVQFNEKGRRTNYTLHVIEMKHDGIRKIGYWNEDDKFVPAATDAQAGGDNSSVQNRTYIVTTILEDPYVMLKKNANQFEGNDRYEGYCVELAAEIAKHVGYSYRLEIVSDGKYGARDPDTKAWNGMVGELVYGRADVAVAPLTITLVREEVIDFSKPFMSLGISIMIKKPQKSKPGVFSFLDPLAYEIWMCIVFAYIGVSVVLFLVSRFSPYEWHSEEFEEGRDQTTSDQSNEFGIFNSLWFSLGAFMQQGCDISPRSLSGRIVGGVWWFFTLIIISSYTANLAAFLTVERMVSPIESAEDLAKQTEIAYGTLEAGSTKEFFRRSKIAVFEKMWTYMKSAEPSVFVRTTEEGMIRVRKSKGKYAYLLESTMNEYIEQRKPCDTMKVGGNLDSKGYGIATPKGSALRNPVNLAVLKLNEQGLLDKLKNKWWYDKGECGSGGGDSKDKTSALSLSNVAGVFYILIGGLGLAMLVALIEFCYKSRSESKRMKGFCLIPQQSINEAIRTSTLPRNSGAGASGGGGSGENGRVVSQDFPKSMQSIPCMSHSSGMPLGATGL
Chain of GluK2 kainate receptors (P42260 32-908): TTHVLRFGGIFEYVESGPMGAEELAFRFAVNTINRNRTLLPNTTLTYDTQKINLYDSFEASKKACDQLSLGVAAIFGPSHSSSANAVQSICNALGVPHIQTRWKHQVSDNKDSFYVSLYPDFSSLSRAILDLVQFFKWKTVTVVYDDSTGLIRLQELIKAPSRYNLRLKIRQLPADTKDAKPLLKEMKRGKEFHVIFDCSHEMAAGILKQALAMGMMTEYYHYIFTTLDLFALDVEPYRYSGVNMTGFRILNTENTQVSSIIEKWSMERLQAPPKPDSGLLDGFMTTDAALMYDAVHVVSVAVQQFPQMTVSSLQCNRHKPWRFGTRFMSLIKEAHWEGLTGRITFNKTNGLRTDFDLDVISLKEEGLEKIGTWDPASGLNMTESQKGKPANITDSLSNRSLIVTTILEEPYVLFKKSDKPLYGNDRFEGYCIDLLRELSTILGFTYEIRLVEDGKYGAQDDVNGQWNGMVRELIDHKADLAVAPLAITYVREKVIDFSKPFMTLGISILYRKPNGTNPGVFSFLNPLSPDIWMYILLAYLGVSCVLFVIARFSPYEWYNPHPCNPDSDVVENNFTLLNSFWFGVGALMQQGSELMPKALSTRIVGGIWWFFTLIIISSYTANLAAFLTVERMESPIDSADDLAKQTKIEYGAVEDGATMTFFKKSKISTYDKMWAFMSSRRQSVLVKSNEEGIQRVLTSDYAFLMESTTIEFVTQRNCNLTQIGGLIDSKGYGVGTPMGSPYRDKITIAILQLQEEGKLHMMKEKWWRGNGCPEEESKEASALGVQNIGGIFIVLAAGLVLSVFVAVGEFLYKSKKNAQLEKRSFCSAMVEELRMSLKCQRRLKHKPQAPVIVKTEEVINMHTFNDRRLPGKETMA

Regarding `O=C(NNC(=O)c1ccc(CNS(=O)(=O)c2ccc(F)c(Cl)c2)cc1)c1ccccc1` [TCN-201, 3-chloro-4-fluoro-N-[(4-[(2-(phenylcarbonyl)hydrazino)carbonyl]phenyl)methyl]-benzenesulfonamide], the “Effect on responses activated by 100 μM glutamate” value in assay [1] and in [6] was “did not affect responses” each time. Further, the “TCN-201 activity IC50” value was “did not introduce TCN-201 sensitivity and N.E” in assay [2]; “no inhibition was observed and N.E” in assay [9]. Moreover, in assay [3], the “Inhibition by 3 μM TCN-201” value is recorded as “did not reduce inhibition”. The “TCN-201 activity Max. % inhibition” value in [4] came to 90 ± 3%; in [5], 98 ± 1%; in assay [7] it was 91 ± 1%; in [8], 94 ± 2%. The “TCN-201 activity nH” value in assay [4] was 1.4; in assay [5], 1.2; in [7], 1.5; in assay [8], 1.9.

Source of the values: PMC3355950 (The Journal of Neuroscience, 2012).
